A selection: hits, their analogues and other compounds. The true share with any hit is near 2%.
MC4R ag barr: agonists of human melanocortin 4 receptor (MC4R) beta-arrestin; U2OS MC4R beta-arrestin complementation, luminescence; percent of melanotan II response, DMSO zero; AID 540308; activation, % at 8.9 µM; 0.98% of 360,000 active;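 active = activation above a per-plate cutoff, the mean activation of sample wells on that plate plus 3 SD, cut at about 8% in these data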
Target sequence (P32245 whole entry, looked up): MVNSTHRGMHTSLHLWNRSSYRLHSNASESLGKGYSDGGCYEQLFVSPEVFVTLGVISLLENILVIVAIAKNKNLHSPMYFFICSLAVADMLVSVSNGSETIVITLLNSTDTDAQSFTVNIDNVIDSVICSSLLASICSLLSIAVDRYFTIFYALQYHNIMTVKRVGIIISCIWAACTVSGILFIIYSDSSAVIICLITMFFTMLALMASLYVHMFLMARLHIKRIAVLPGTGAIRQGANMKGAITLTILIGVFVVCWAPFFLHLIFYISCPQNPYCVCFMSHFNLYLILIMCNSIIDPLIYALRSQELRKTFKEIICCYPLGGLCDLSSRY
A1 inh: inhibitors of the anti-apoptotic protein A1, read as caspase activation; MEF A1-2A-BIM cells, Caspase-Glo 3/7 luminescence, 3 h; percent of clofoctol response, vehicle zero; 0.066% of 330,000 active; AID 2462; caspase activation, % (concentration not given with the values);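 active = over half of replicate activation scores above 10%, or exactly half above 10 with the replicate mean above 10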
UPR CHOP act: activators of apoptotic arm of unfolded protein response (CHOP); 0.34% of 330,000 active; CHO-CHOP luciferase reporter, UPR activation, luminescence; percent of tunicamycin response over DMSO baseline; activation, % at 10 µM; AID 449763;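 active = at 10 µM dose, activation of 40% or more, normalized to positive control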;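 also: 100% = tunicamycin at 10 µg/mL and 0% = DMSO alone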
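System: CHO-CHOP luciferase reporter cell line | Buffer or medium: F12 medium containing 10% fetal bovine serum | Doses: One dose, 10 µM in 0.5% DMSO | Times: 6 h compound exposure at 37 °C after overnight seeding | Signal: Luciferase luminescence | Read-out: % activation vs tunicamycin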
MC4R antag cAMP: human MC4R antagonism in cAMP assay; inhibition, % at 6.5 µM; P32245; AID 540295; MC4R-expressing cells, MTII-stimulated cAMP, LANCE TR-FRET; 0.48% of 360,000 active;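 active = inhibition above its plate's cutoff, the mean of tested wells on that plate plus 3 SD, cut at about 29% in these data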;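 also: 0% = Melanotan II alone and 100% = Melanotan II plus saturating MCL0020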
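Material – human MC4R-expressing U2OS cells · Repeats – no replicates · Detection – TR-FRET with Eu-cAMP and labeled anti-cAMP, 671 nm · Times – compound 30 min, challenge 1 h, detection 1 h · Compound – single nominal compound dose of 6.5 µM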
XBP1 UPR activ: adaptive UPR (XBP1) activation; CHO-XBP1 luciferase reporter, IRE1-XBP1 UPR activation, luminescence; percent of tunicamycin response, DMSO as zero; activation, % at 20 µM; 0.33% of 330,000 active; AID 463104;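 active = versus positive control, 20 µM dose yields 30% or more activation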;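 also: 100% = tunicamycin at 10 µg/mL and 0% = DMSO only wells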
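Material: CHO cell line with stable XBP1 luciferase reporter; schedule: 16-18 h cell attachment at 37 °C, then 6 h compound exposure; signal: glow luminescence from Steady-Glo reagent; medium: serum-containing F12 medium, 10% FBS; benchmarks: tunicamycin 10 µg/mL and vehicle-only wells; read-out: percent activation relative to tunicamycin reference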
CHOP UPR conf: apoptotic UPR (CHOP) activation, confirmed | shares compounds with UPR CHOP act | 64% of 1,000 active | activation, % at 10 µM | CHO-CHOP cells, CHOP-luciferase reporter luminescence; percent of tunicamycin response, DMSO as zero | AID 463112; in the data active = activation above about 33%;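 also: 0% = DMSO wells and 100% = tunicamycin 10 µg/mL wells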
UPR XBP1 confirm: adaptive UPR (XBP1) activation, confirmed. shares compounds with XBP1 UPR activ. CHO-XBP1 IRE1-XBP1 luciferase reporter, luminescence. activation, % at 20 µM. 63% of 1,000 active;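 active = reporter signal at least 30% of the positive control's activation in two or more of four replicate wells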;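 also: plate controls were DMSO negative control for no effect and tunicamycin 10 µg/mL positive control for full effect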
* marks the source's active call; other numbers are inactive results; x = not tested or not shown.

SMILES	MC4R ag barr	A1 inh	UPR CHOP act	MC4R antag cAMP	XBP1 UPR activ	CHOP UPR conf	UPR XBP1 confirm
N#Cc1cnn2c(=O)[nH]cnc12	-0.7	x	x	18.1	x	x	x
Cc1ccc(C(=O)NCCc2nnc3ccc(SCC(=O)Nc4nnc(C)s4)nn23)cc1	-1.2	x	x	-3.2	x	x	x
CCOC(=O)c1nn(-c2ccc(OCC)cc2)c2nc(-c3ccco3)c(C#N)c(=O)n12	0.0	0.2	53.3*	21.7	74.7*	28.4	51.9*
CC1CCCCC1=NNC(=O)c1ccccc1 (centres undefined)	-1.4	x	x	-2.0	x	x	x
c1ccc(-c2nnc3oc(-c4cccs4)nn23)cc1	-1.3	x	x	10.8	x	x	x
Cc1ccccc1Nc1nnc(SCC(=O)NC(=O)Nc2ccc3c(c2)OCCO3)s1	x	-0.5	4.4	x	2.3	x	x
CCOC(=O)c1ccc2c(c1)n(CC)c(/C=C/N(C)c1ccccc1)[n+]2CC	-0.6	-1.3	-0.1	5.7	0.2	x	x
COc1cc(C(=O)Nc2nc(-c3ccc(Cl)cc3)c(C)s2)ccc1OCC(=O)Nc1ccc(F)cc1	5.2	-0.6	126.7*	10.9	99.3*	70.5*	109.4*
CC(=O)NC(c1ccccc1)c1nc(-c2cc3ccccc3o2)cs1 (centres undefined)	0.2	x	x	7.5	x	x	x
CC(C)S(=O)(=O)NC(=O)C1(C)CCN1C(=O)Cc1ccccc1 (centres undefined)	-1.1	x	x	-3.6	x	x	x
Cn1c2ccccc2c2cc(/C=N/NC(=O)c3cc(O)ccc3O)ccc21	-1.3	-0.6	168.8*	5.8	33.4*	84.1*	87.2*
N#Cc1ccc(N/N=C/c2cn(-c3ccccc3)nc2-c2ccccc2)c([N+](=O)[O-])c1	-1.4	1.1	106.6*	8.1	42.6*	107.7*	122.1*
Cn1nc(C(F)(F)F)c(/C=N/OC(=O)c2ccccc2)c1SCc1ccccc1Cl	1.1	0.7	52.2*	8.9	91.0*	99.6*	114.7*
O=C1Nc2ccc(Br)cc2/C1=C/C(=O)c1ccccc1	-3.2	x	x	4.9	x	x	x
Cc1nn(Cc2c(Cl)cccc2Cl)c(C)c1NC(=O)c1cn(-c2ccccc2)nc1-c1ccccc1	-1.0	12.8*	145.6*	20.2	77.8*	75.9*	85.0*
Cc1ccc(-c2nc(N/N=C/c3cccc([N+](=O)[O-])c3)c3ccccc3n2)cc1	0.6	-5.5	164.6*	7.9	193.9*	89.4*	223.3*
Cc1ccccc1-c1cc2nc(Oc3cccc4ccccc34)n(C)c(=O)c2s1	-0.5	x	x	12.7	x	x	x
Cc1ccc2c(Cl)c(C(=O)NCCc3ccccc3)sc2c1	0.4	-9.4	5.9	2.9	3.0	x	x
Cc1ccc(S(=O)(=O)N2CCCC2CNC(=O)C(=O)NCc2ccc3c(c2)OCO3)cc1 (centres undefined)	-0.5	x	x	15.1	x	x	x
FC(F)(F)c1nnc2c(Sc3ccc(Cl)cc3)nc3ccccc3n12	-1.1	0.0	84.1*	4.5	59.4*	127.1*	55.3*
COc1cc([N+](=O)[O-])cc(/C=N/NC(=O)c2ccc(NC(=O)c3ccc(C)cc3)cc2)c1O	-0.9	x	49.0*	11.7	37.6*	64.0*	44.5*
COc1ccc(-n2c(C)cc(C(=O)CCl)c2C)cc1	-4.1	2.8	564.5*	-13.7	42.2*	416.8*	30.9*
COc1cc(/C=C(/C#N)c2nc3ccccc3[nH]2)ccc1OCC(=O)Nc1ccccc1C	6.1	7.2*	299.4*	3.0	115.8*	38.0*	78.7*
COc1cccc(-n2c(SCC(=O)N3CCc4ccccc43)nnc2-c2c[nH]c3ccccc23)c1	-0.5	0.4	102.2*	9.8	336.3*	43.0*	229.4*
Oc1ccc(/C=N/Nc2ncnc3c2ncn3Cc2ccccc2)cc1O	-0.3	-0.4	222.6*	-6.2	136.2*	66.9*	75.8*

Screening results as filed in PubChem.
